# Assay results published in ChEMBL document CHEMBL1129970, “Biologically active conformer of the effector region of human C5a and modulatory effects of N-terminal receptor binding determinants on activity” (J Med Chem, 1997).
# What was measured:
# [1] = species: Homo sapiens; test: Effective concentration to induce smooth muscle contraction in human fetal artery; format: functional; details: Muscle tissue
# Procedure, shortened: (§1)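 Human fetal artery smooth muscle contraction; full dose–response curves for recombinant human C5a or each peptide in the same tissue preparation. EC50 is the concentration giving 50% of the maximal response, read relative to the C5a maximum. pD2 = −log EC50 (M), averaged per peptide ± SE. Log potency ratio pD2(C5a) − pD2(peptide) is computed within each experiment. Relative potency = antilog(−Δ) × 100.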
# [2] = species: Homo sapiens; test: Tested for inhibition of binding of [125I]C5a to intact human polymorphonuclear cells (PMN) (n=3); format: functional
# Procedure, shortened: (§2)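 Competition binding on freshly isolated intact human PMNs (0.25 × 10⁶) with 20 pM [¹²⁵I]C5a plus unlabeled C5a or peptide. Buffer is 50 mM HEPES, 1 mM CaCl₂, 5 mM MgCl₂, 0.5% BSA. Incubation 60 min at 4 °C, then filtration, ice-cold washes and gamma counting, triplicates. Nonspecific binding defined with 1 mM peptide or 100 nM C5a. Relative affinity = antilog[−(log IC50 C5a − log IC50 peptide)] × 100. The potency/binding ratio is EC50 divided by the binding IC50.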
# [3] = species: Homo sapiens; test: Effective concentration to stimulate beta-glucuronidase release from human polymorphonuclear cells (PMN) (n=4); format: functional
# Procedure, shortened: (§3)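 Human PMNs pretreated with cytochalasin B (5 μg/mL, 10 min, 37 °C), then 10⁶ cells stimulated for 60 min at 37 °C. β-Glucuronidase in the supernatant is assayed with 0.01 M p-nitrophenyl β-D-glucuronide (0.1 M acetate, pH 4, 18 h) in triplicate. Reaction stopped with glycine pH 10 and read at 415 nm. pD2 is taken from dose–response curves against the C5a EC50. Efficacy is given relative to C5a maximum (100%).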
# [4] = species: Homo sapiens; test: Relative potency of peptide for human fetal artery was determined; format: functional; procedure, shortened: as §1
# [5] = species: Homo sapiens; test: Spasmogenic activity was measured by the ability to induce smooth muscle contraction in human fetal artery; format: functional, Muscle tissue; procedure, shortened: as §1
# [6] = species: Homo sapiens; test: Tested for the ability to stimulate beta-glucuronidase release from human polymorphonuclear cells (PMN) (n=4); format: functional; procedure, shortened: as §3
# [7] = species: Homo sapiens; test: Log potency ratio [pD2(C5a)-pD2(peptide)] was determined in human polymorphonuclear cells (PMN) (n=4); format: functional; procedure, shortened: as §3
# [8] = species: Homo sapiens; test: Relative potency of peptide to stimulate beta-glucuronidase release from human polymorphonuclear cells (PMN) (n=4); format: functional; procedure, shortened: as §3
# [9] = species: Homo sapiens; test: Maximum efficacy relative to C5a (100%) for human polymorphonuclear cells (PMN) was determined (n=4); format: functional; procedure, shortened: as §3
# [10] = (§4) Selectivity of peptide was determined from antilog[pD2(fetal artery)-pD2 (PMN enzyme release)] (n=10); format: functional
# Procedure, shortened: (§5)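 Selectivity = antilog[pD2(fetal artery) − pD2(PMN β-glucuronidase release)]. pD2 values come from full dose–response curves in each assay, each generated alongside C5a.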
# [11] = species: Homo sapiens; test: Log potency ratio [pD2(C5a)-pD2(peptide)] was determined in human fetal artery; format: functional; procedure, shortened: as §1
# [12] = species: Homo sapiens; test: Log potency ratio [log IC50(C5a)-log IC50(peptide)] was determined in human polymorphonuclear cells (PMN) (n=3); format: functional; procedure, shortened: as §2
# [13] = species: Homo sapiens; test: Log potency ratio [pD2(C5a)-pD2(peptide)] was determined for human polymorphonuclear cells (PMN) (n=4); format: functional; procedure, shortened: as §3
# [14] = species: Homo sapiens; test: Relative affinity for PMN receptor (n=3); format: functional; procedure, shortened: as §2
# [15] = species: Homo sapiens; test: as §4; format: functional; procedure, shortened: as §5
# [16] = species: Homo sapiens; test: Ratio of concentration agonist potency (EC50) to concentration inhibiting [125I]C5a binding (n=3); format: functional; procedure, shortened: as §2
# [17] = Selectivity of peptide was determined from antilog[pD2(fetal artery)-pD2 (PMN enzyme release)] (n=7); format: functional; procedure, shortened: as §5
# [18] = species: Homo sapiens; test: Log potency ratio [pD2(C5a)-pD2(peptide)] was determined in human polymorphonuclear cells (PMN) (n=5); format: functional; procedure, shortened: as §3
# [19] = species: Homo sapiens; test: Relative potency of peptide to stimulate beta-glucuronidase release from human polymorphonuclear cells (PMN) (n=5); format: functional; procedure, shortened: as §3
# [20] = species: Homo sapiens; test: Tested for the ability to stimulate beta-glucuronidase release from human polymorphonuclear cells (PMN) (n=5); format: functional; procedure, shortened: as §3
# [21] = species: Homo sapiens; test: Maximum efficacy relative to C5a (100%) for human polymorphonuclear cells (PMN) was determined (n=5); format: functional; procedure, shortened: as §3
# [22] = Selectivity of peptide was determined from antilog[pD2(fetal artery)-pD2 (PMN enzyme release)] (n=11); format: functional; procedure, shortened: as §5
EC50 [1] [µM],EC50 [3] [µM],SMILES,Potency [4] [%],pD2 [5],pD2 [6],Mean log concentration ratio [7],Potency [8] [%],C5a max [9] [%],Mean log concentration ratio [11],other results
0.07,3.1,CSCC[C@H](NC(=O)[C@@H]1CCCN1C(=O)[C@H](CCCCN)NC(=O)[C@H](Cc1ccccc1)NC(=O)[C@H](CO)NC(=O)[C@H](Cc1ccc(O)cc1)NC(=O)CCCCCN)C(=O)N1CCC[C@H]1C(=O)N[C@@H](CC(C)C)C(=O)N[C@H](C)C(=O)N[C@@H](CCCN=C(N)N)C(=O)O [listing 1 of 2 here],,,,,,,,IC50 [2]: 5.5 µM
0.1,4.9,CSCC[C@H](NC(=O)[C@@H]1CCCN1C(=O)[C@H](CCCCN)NC(=O)[C@H](Cc1ccccc1)NC(=O)[C@H](CO)NC(=O)[C@H](Cc1ccc(O)cc1)NC(=O)CCCCCNC(=O)[C@H](CCCCN)NC(=O)CNC(=O)[C@@H](N)CCCCN)C(=O)N1CCC[C@H]1C(=O)N[C@@H](CC(C)C)C(=O)N[C@H](C)C(=O)N[C@@H](CCCN=C(N)N)C(=O)O [listing 1 of 2 here],,,,,,,,
,,CSCC[C@H](NC(=O)[C@@H]1CCCN1C(=O)[C@H](CCCCN)NC(=O)[C@H](Cc1ccccc1)NC(=O)[C@H](CO)NC(=O)[C@H](Cc1ccc(O)cc1)NC(=O)[C@H](CCCCN)NC(=O)CNC(=O)[C@H](CCCCN)NC(=O)CNC(=O)[C@@H](N)CCCCN)C(=O)N1CCC[C@H]1C(=O)N[C@@H](CC(C)C)C(=O)N[C@H](C)C(=O)N[C@@H](CCCN=C(N)N)C(=O)O,6.2,6.81,5.4,2.05,0.9,198,1.2,Selectivity [10]: 26
,,CSCC[C@H](NC(=O)[C@@H]1CCCN1C(=O)[C@H](CCCCN)NC(=O)[C@H](Cc1ccccc1)NC(=O)[C@H](CO)NC(=O)[C@H](Cc1ccc(O)cc1)NC(=O)CCCCCNC(=O)[C@H](CCCCN)NC(=O)CNC(=O)[C@@H](N)CCCCN)C(=O)N1CCC[C@H]1C(=O)N[C@@H](CC(C)C)C(=O)N[C@H](C)C(=O)N[C@@H](CCCN=C(N)N)C(=O)O [listing 2 of 2 here],11,6.98,5.31,1.99,1,156,0.97,Selectivity [10]: 47
,,CSCC[C@H](NC(=O)[C@@H]1CCCN1C(=O)[C@H](CCCCN)NC(=O)[C@H](Cc1ccccc1)NC(=O)[C@H](CO)NC(=O)[C@H](Cc1ccc(O)cc1)NC(=O)CCCCCN)C(=O)N1CCC[C@H]1C(=O)N[C@@H](CC(C)C)C(=O)N[C@H](C)C(=O)N[C@@H](CCCN=C(N)N)C(=O)O [listing 2 of 2 here],16,7.16,5.51,,1.2,180,0.79,Mean log concentration ratio [12]: 4.33; Mean log concentration ratio [13]: 1.9; C5a affinity [14]: 0.005%; Selectivity [15]: 45; Ratio [16]: 0.6
0.1,9.3,CSCC[C@H](NC(=O)[C@@H]1CCCN1C(=O)[C@H](CCCCN)NC(=O)[C@H](Cc1ccccc1)NC(=O)[C@H](CO)NC(=O)[C@H](Cc1ccc(O)cc1)NC(C)=O)C(=O)N1CCC[C@H]1C(=O)N[C@@H](CC(C)C)C(=O)N[C@H](C)C(=O)N[C@@H](CCCN=C(N)N)C(=O)O,,,,,,,,
,,CSCC[C@H](NC(=O)[C@@H]1CCCN1C(=O)[C@H](CCCCN)NC(=O)[C@H](Cc1ccccc1)NC(=O)[C@H](CO)NC(=O)[C@H](Cc1ccc(O)cc1)NC(=O)CCCCCNC(=O)[C@H](Cc1c[nH]c2ccccc12)NC(=O)[C@@H](N)CC(=O)O)C(=O)N1CCC[C@H]1C(=O)N[C@@H](CC(C)C)C(=O)N[C@H](C)C(=O)N[C@@H](CCCN=C(N)N)C(=O)O,8.5,6.96,5.14,2.3,0.5,173,0.91,Selectivity [17]: 66
,,CSCC[C@H](NC(=O)[C@@H]1CCCN1C(=O)[C@H](CCCCN)NC(=O)[C@H](Cc1ccccc1)NC(=O)[C@H](CO)NC(=O)[C@H](Cc1ccc(O)cc1)NC(=O)CCCCCNC(=O)[C@H](Cc1c[nH]c2ccccc12)NC(=O)[C@@H](N)CCCCN)C(=O)N1CCC[C@H]1C(=O)N[C@@H](CC(C)C)C(=O)N[C@H](C)C(=O)N[C@@H](CCCN=C(N)N)C(=O)O,14,7.11,,,,,0.86,Mean log concentration ratio [18]: 1.72; Potency [19]: 1.9%; pD2 [20]: 5.6; C5a max [21]: 134%; Selectivity [22]: 32
